In ChEMBL document CHEMBL4350969, “Falcipain Inhibitors Based on the Natural Product Gallinamide A Are Potent in Vitro and in Vivo Antimalarials” (J Med Chem, 2019):
The source made the active and inactive calls. The calls are words filed in the database; no cut-off is given here.

Legend:
[1] = target: T1, Cysteine protease falcipain-3 (Plasmodium falciparum, UniProt Q9NAW4); test: Inhibition of Plasmodium falciparum N-terminal His-tagged falcipain-3 (33 residues) expressed in Escherichia coli M15 pREP4 using Z-Leu-Arg-AMC as substrate measured after 30 mins by spectrofluorometric method
T1 sequence (Q9NAW4 whole entry): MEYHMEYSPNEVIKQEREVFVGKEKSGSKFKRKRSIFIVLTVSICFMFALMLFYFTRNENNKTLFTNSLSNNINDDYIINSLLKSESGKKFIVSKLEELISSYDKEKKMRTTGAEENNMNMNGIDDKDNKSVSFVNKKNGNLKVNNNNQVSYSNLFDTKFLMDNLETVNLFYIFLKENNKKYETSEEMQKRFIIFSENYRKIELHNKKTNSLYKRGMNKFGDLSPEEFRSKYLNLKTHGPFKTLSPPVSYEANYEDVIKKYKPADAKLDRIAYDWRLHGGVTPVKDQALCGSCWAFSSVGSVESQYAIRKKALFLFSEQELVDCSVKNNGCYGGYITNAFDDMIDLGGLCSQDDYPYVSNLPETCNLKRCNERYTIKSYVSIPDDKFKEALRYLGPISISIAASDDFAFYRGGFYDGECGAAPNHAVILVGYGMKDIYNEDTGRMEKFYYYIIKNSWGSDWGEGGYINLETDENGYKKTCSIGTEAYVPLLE
In short: (§1)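 Recombinant heterologously expressed FP2 or FP3; inhibition measured by continuous kinetic cleavage of fluorogenic substrate Z-Leu-Arg-AMC.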

Falcipain 2 = target: T2, Falcipain 2 (Plasmodium falciparum, UniProt Q9N6S8); test: Inhibition of Plasmodium falciparum N-terminal His6-tagged falcipain-2 (35 residues) expressed in Escherichia coli M15 pREP4 using Z-Lue-Arg-AMC as substrate measured after 30 mins by spectrofluorometric method; in short: as §1
T2 sequence (Q9N6S8 whole entry): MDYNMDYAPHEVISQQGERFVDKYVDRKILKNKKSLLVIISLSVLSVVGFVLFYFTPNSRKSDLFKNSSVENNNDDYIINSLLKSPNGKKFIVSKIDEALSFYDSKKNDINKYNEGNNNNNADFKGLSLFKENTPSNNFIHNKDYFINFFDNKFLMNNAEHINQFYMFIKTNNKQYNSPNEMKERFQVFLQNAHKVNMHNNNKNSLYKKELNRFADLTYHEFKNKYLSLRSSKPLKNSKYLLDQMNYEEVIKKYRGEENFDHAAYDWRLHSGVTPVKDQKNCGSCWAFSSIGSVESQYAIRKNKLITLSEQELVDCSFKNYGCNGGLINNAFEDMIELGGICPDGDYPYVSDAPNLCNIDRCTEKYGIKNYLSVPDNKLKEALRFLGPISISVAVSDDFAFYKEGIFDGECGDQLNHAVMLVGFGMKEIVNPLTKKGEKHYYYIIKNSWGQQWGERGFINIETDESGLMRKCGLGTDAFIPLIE

Plasmodium berghei [2] = test: Antimalarial activity against Plasmodium berghei ANKA infected in specific pathogen-free C57BL/6 mouse assessed as reduction in parasitemia at […] to 12.5 mg/kg, ip administered at 72 hrs post-infection and measured daily up to 35 days post-infection by rapid staining-based microscopic analysis; format: functional, organism-based
In short: (§2)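 Peters 4-day suppressive test: female C57BL/6 mice, 8–9 weeks old, inoculated i.p. with 10^6 PbA-parasitized red cells in 200 µL Alsever's medium. Compound in DMSO diluted in saline (50, 25, 12.5, 6.25 mg/kg) or vehicle, 200 µL i.p. at 4, 24, 48 and 72 h. Daily tail-vein smears, Rapid Stain, % parasitemia by microscopy; cure = healthy, no parasitemia at day 35; 5 mice/group, mean ± SEM.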

Plasmodium berghei [3] = test: Antimalarial activity against Plasmodium berghei ANKA infected in specific pathogen-free C57BL/6 mouse assessed as mouse survival at 25 to 50 mg/kg, ip administered at 72 hrs post-infection by rapid staining-based microscopic analysis
Plasmodium falciparum [4] = test: Induction of morphological changes in synchronized ring stage Plasmodium falciparum W2 infected in human erythrocytes assessed as swollen food vacuoles with accumulated hemoglobin at 300 nM measured after 36 hrs by Giemsa staining-based photomicrographic method; format: functional, organism-based
In short: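 Synchronized W2 P. falciparum cultures exposed from ring stage for 36 h to compound (4.5–10,000 nM range), with E-64 and 0.1% DMSO controls; thin smears methanol-fixed, Giemsa-stained and photographed.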

Plasmodium berghei [5] = test: Antimalarial activity against Plasmodium berghei ANKA infected in specific pathogen-free C57BL/6 mouse assessed as reduction in parasitemia at 50 mg/kg, ip administered once daily for 4 days measured up to 35 days post-infection by rapid staining-based microscopic analysis; format: functional, organism-based
In short: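 Established-infection model: female C57BL/6 mice inoculated i.p. with 10^6 PbA-parasitized red cells; compound in DMSO diluted in saline given i.p. at 50 mg/kg on days 4, 5, 6 and 7 post-infection, chloroquine 50 mg/kg as comparator, vehicle controls; 7 mice per group. Tail-vein smears, % parasitemia by microscopy, mean ± SEM; survival recorded.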

HEK293 = test: Cytotoxicity against HEK293 cells assessed as reduction in cell viability at 25 uM measured after 18 hrs by alamar blue assay; format: cell-based; details: human, hek293, 18 h
[6] = Drug metabolism in human liver microsomes assessed as N,N-bis-demethylation at 10 uM measured after 60 mins in presence of NADPH-generating system by UPLC-MS analysis; format: ADME, Microsome; details: 1 h
Plasmodium berghei [7] = test: Antimalarial activity against Plasmodium berghei ANKA infected in specific pathogen-free C57BL/6 mouse assessed as reduction in disease severity at 100 mg/kg, po administered once daily for 4 days measured up to 35 days post-infection by rapid staining-based microscopic analysis; format: functional, organism-based
In short: (§3)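 Female C57BL/6 mice, 8–9 weeks old, inoculated i.p. with 10^6 P. berghei ANKA-parasitized red cells. Compound dissolved in DMSO, diluted in 154 mM NaCl, given by oral gavage at 100 mg/kg on days 4, 5, 6 and 7 post-infection. Tail-vein thin smears stained with Rapid Stain, % parasitemia by microscopy; mice euthanized at signs of severe disease.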

Plasmodium falciparum [8] = test: Antimalarial activity against synchronized ring stage CQ-resistant Plasmodium falciparum W2 infected in human erythrocytes incubated for 24 hrs followed by compound washout and subsequent compound addition and measured after 48 hrs by YOYO-1 probe-based flow cytometry; format: functional, organism-based
[9] = Drug metabolism in mouse liver microsomes assessed as N,N-bis-demethylation at 10 uM measured after 60 mins in presence of NADPH-generating system by UPLC-MS analysis; format: ADME, Microsome; details: 1 h
Plasmodium falciparum [10] = test: Antimalarial activity against synchronized ring stage CQ-sensitive Plasmodium falciparum 3D7 infected in human erythrocytes incubated for 24 hrs followed by compound washout and subsequent compound addition and measured after 48 hrs by YOYO-1 probe-based flow cytometry; format: functional, organism-based
[11] = Intrinsic clearance in mouse liver microsomes assessed per mg protein at 1 uM measured after 60 mins in presence of NADPH-generating system by UPLC-MS analysis; format: ADME, Microsome; details: read-out: CLH
[12] = Half life in Swiss mouse plasma at 1 ug/ml by UPLC-MS analysis; format: ADME, cell-free
In short: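 Fresh whole blood from non-fasted male Swiss outbred mice; plasma separated by centrifugation. Compound spiked to 1 μg/mL final (0.2% DMSO, 0.4% acetonitrile), kept at 37 °C; aliquots taken over 4 h (n=3 per time point), snap-frozen, protein precipitated with acetonitrile, UPLC-MS (ESI+) against matrix calibration standards. Exponential decay fit gives k; half-life = ln(2)/k.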

Plasmodium berghei [13] = test: Antimalarial activity against Plasmodium berghei ANKA infected in specific pathogen-free C57BL/6 mouse assessed as reduction in parasitemia at 100 mg/kg, po administered once daily for 4 days measured up to 35 days post-infection by rapid staining-based microscopic analysis; format: functional, organism-based; in short: as §3
[14] = Half life in Swiss mouse blood at 1 ug/ml by UPLC-MS analysis; format: ADME, tissue-based; details: whole blood
Plasmodium berghei [15] = test: Antimalarial activity against Plasmodium berghei ANKA infected in specific pathogen-free C57BL/6 mouse assessed as reduction in parasitemia at 12.5 to 50 mg/kg, ip administered at 72 hrs post-infection and measured daily up to 35 days post-infection by rapid staining-based microscopic analysis; format: functional, organism-based; in short: as §2
[16] = Drug metabolism in human liver microsomes assessed as N-demethylation at 10 uM measured after 60 mins in presence of NADPH-generating system by UPLC-MS analysis; format: ADME, Microsome; details: 1 h
[17] = Drug metabolism in mouse liver microsomes assessed as N-demethylation at 10 uM measured after 60 mins in presence of NADPH-generating system by UPLC-MS analysis; format: ADME, Microsome; details: 1 h
Plasmodium berghei [18] = test: Antimalarial activity against Plasmodium berghei ANKA infected in specific pathogen-free C57BL/6 mouse assessed as reduction in parasitemia at 25 to 50 mg/kg, ip administered at 72 hrs post-infection and measured daily up to 35 days post-infection by rapid staining-based microscopic analysis; format: functional, organism-based; in short: as §2

| SMILES | IC50 [1] | IC50 (Falcipain 2) | Activity (Plasmodium berghei [2]) | Survival (Plasmodium berghei [3]) | Activity (Plasmodium falciparum [4]) | Activity (Plasmodium berghei [5]) | Activity (HEK293) | Drug metabolism [6] | Activity (Plasmodium berghei [7]) | IC50 (Plasmodium falciparum [8]) | Drug metabolism [9] | IC50 (Plasmodium falciparum [10]) | microsomal CLint at 1 µM [11] | half-life at 1 ug/ml [12] | Activity (Plasmodium berghei [13]) | half-life at 1 ug/ml [14] | Activity (Plasmodium berghei [15]) | Drug metabolism [16] | Drug metabolism [17] | Activity (Plasmodium berghei [18]) |
| --- | --- | --- | --- | --- | --- | --- | --- | --- | --- | --- | --- | --- | --- | --- | --- | --- | --- | --- | --- | --- |
| COC1=CC(=O)N(C(=O)/C=C/[C@H](CCc2ccccc2)NC(=O)[C@H](CC(C)C)NC(=O)[C@H](CC(C)C)NC(=O)[C@H](C(C)C)N(C)C)[C@H]1Cc1c[nH]c2ccccc12.O=C(O)C(F)(F)F | 112 nM | 33 nM | Active | >35 days | Active | Active | Non-Toxic | Metabolite_Detected | Active | 4 nM | Metabolite_Detected | 1 nM | 787 µL/min/mg | 6.22 h | Active | 4.55 h |  |  |  |  |
| COC1=CC(=O)N(C(=O)/C=C/[C@H](C)NC(=O)[C@H](CC(C)C)NC(=O)[C@H](CC2CCCCC2)NC(=O)C2CCN(C)CC2)[C@H]1Cc1c[nH]c2ccccc12.O=C(O)C(F)(F)F | 117 nM | 31 nM |  |  | Active |  | Non-Toxic |  |  | 28 nM |  | 26 nM |  | 2.1 h |  | 0.683 h | Active | Metabolite_Detected | Metabolite_Detected |  |
| COC1=CC(=O)N(C(=O)/C=C/[C@H](C)NC(=O)[C@H](CC(C)C)NC(=O)[C@H](CC(C)C)NC(=O)C2CCN(C)CC2)[C@H]1Cc1c[nH]c2ccccc12.O=C(O)C(F)(F)F | 79 nM | 29 nM |  |  | Active |  | Non-Toxic |  |  | 49 nM |  | 42 nM |  | 1.37 h |  | 0.283 h |  | Metabolite_Detected | Metabolite_Detected | Active |
